From ChEMBL document CHEMBL1127752, “Synthesis and antitumor activity of novel mitomycin derivatives containing functional groups at the C-6-methyl position” (J Med Chem, 1994)

What was measured:
HeLa [1] = experiment: In vitro anticellular activity tested against HeLa S3 cells; type: functional, cell-based; conditions: Homo sapiens
Outline: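 HeLa S3 cells seeded on day 0, then exposed to drug for 1 h on day 1; anticellular activity determined by a previously described method.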

Mus musculus [2] = experiment: Effective dose that gave 50% inhibition of tumor growth was calculated towards sarcoma 180 cells which were inoculated subcutaneously to the axillary region of ddY mice; type: functional; conditions: Mus musculus, 180, sc
Outline: (§1)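 Sarcoma 180 cells implanted sc in the axillary region of ddY mice on day 0; compounds given iv on day 1. Tumor volume compared treated versus control (T/C). 50% growth-inhibitory dose calculated from the dose-response curve; optimal dose also recorded.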

Mus musculus [3] = experiment: In vivo antitumor activity against lymphatic leukemia P388 cells resistant to mitomycin C (MMC) was measured as maximal increase in life span of the treated mice at optimal dose of 9.0 mg/kg; type: functional
CCRF S-180 [4] = experiment: Optimal dose towards sarcoma 180 cells, inoculated subcutaneously to the axillary region of ddY mice; type: functional, Mus musculus; outline: as §1
Mus musculus [5] = experiment: In vivo antitumor activity against lymphatic leukemia P388 cells resistant to mitomycin C (MMC) was measured as maximal increase in life span of the treated mice at optimal dose of 25 mg/kg; type: functional
Mus musculus [6] = experiment: In vivo antitumor activity against lymphatic leukemia P388 cells sensitive to mitomycin C (MMC) was measured as maximal increase in life span of the treated mice at optimal dose of 25 mg/kg; type: functional
Mus musculus [7] = experiment: The in vivo antitumor activity against lymphatic leukemia P388 cells resistant to mitomycin C (MMC) in mice was measured as maximal increase in life span of the treated mice at optimal dose of 3.1 mg/kg; type: functional
Mus musculus [8] = experiment: In vivo antitumor activity against lymphatic leukemia P388 cells sensitive to mitomycin C (MMC) was measured as maximal increase in life span of the treated mice at optimal dose of 3.1 mg/kg; type: functional
CCRF S-180 [9] = experiment: Tumor volume of sarcoma 180 cells which were inoculated […] to the axillary region of ddY mice, after treatment; type: functional, Mus musculus
Mus musculus [10] = experiment: In vivo antitumor activity against lymphatic leukemia P388 cells resistant to mitomycin C (MMC) was measured as maximal increase in life span of the treated mice at optimal dose of 6.0 mg/kg; type: functional
Mus musculus [11] = experiment: Tumor volume was calculated against sarcoma 180 cells which were inoculated subcutaneously to the axillary region of ddY mice; 0.28-0.46
HeLa [12] = experiment: In vitro anticellular activity against HeLa S3 cells; 0.82-1.4; type: functional, cell-based; conditions: Homo sapiens
Mus musculus [13] = experiment: Optimal dose was calculated towards sarcoma 180 cells which were inoculated subcutaneously to the axillary region of ddY mice; 4.0-6.0; type: functional
Mus musculus [14] = experiment: In vivo antitumor activity against lymphatic leukemia P388 cells sensitive to mitomycin C (MMC) was measured as maximal increase in life span of the treated mice at optimal dose of 1.0-6.0 mg/kg; 38-84; type: functional
HeLa [15] = experiment: In vitro anticellular activity against HeLa S3 cells; 0.59-1.1; type: functional, cell-based; conditions: Homo sapiens
Mus musculus [16] = experiment: In vivo antitumor activity against lymphatic leukemia P388 cells resistant to mitomycin C (MMC) was measured as maximal increase in life span of the treated mice at optimal dose of 1.0-4.0 mg/kg; type: functional
Mus musculus [17] = experiment: Effective dose that gave 50% inhibition of tumor growth was calculated towards sarcoma 180 cells which were inoculated subcutaneously to the axillary region of ddY mice; 1.9-3.7; type: functional; conditions: Mus musculus, 180, sc

## CO[C@@]12[C@H](COC(N)=O)C3=C(C(=O)C(CSc4nncn4C)=C(N)C3=O)N1C[C@@H]1N[C@@H]12
HeLa [1]
  IC50: 2.5 µM
Mus musculus [2]
  ED50: 39 mg/kg
Mus musculus [3]
  ILS at 9 mg/kg: > 71%
CCRF S-180 [4]
  OD: 46 mg/kg

## CO[C@@]12[C@H](COC(N)=O)C3=C(C(=O)C(COC(C)C)=C(N)C3=O)N1C[C@@H]1N[C@@H]12
HeLa [1]
  IC50: 2.5 µM
Mus musculus [2]
  ED50: 15 mg/kg
Mus musculus [5]
  ILS at 25 mg/kg: > 97%
CCRF S-180 [4]
  OD: 50 mg/kg
Mus musculus [6]
  ILS at 25 mg/kg: 55%

## CO[C@@]12[C@H](COC(N)=O)C3=C(C(=O)C(CSc4nccs4)=C(N)C3=O)N1C[C@@H]1N[C@@H]12
HeLa [1]
  IC50: 1.4 µM
Mus musculus [7]
  ILS at 3.1 mg/kg: 26%
Mus musculus [2]
  ED50: 8.9 mg/kg
CCRF S-180 [4]
  OD: 13 mg/kg
Mus musculus [8]
  ILS at 3.1 mg/kg: 49%

## C=CCSCC1=C(N)C(=O)C2=C(C1=O)N1C[C@@H]3N[C@@H]3[C@]1(OC)[C@@H]2COC(N)=O
HeLa [1]
  IC50: 2.3 µM
CCRF S-180 [9]
  T/C: 0.77 min
Mus musculus [10]
  ILS at 6 mg/kg: 33%
CCRF S-180 [4]
  OD: 14 mg/kg

## CO[C@@]12[C@H](COC(N)=O)C3=C(C(=O)C(C)=C(N)C3=O)N1C[C@@H]1N[C@@H]12 [MITOMYCIN]
Mus musculus [11]
  T/C: 0.46
HeLa [12]
  IC50: 1.4 µM
Mus musculus [13]
  OD: 6 mg/kg
Mus musculus [14]
  ILS: 84%
HeLa [15]
  IC50: 1.1 µM
Mus musculus [16]
  ILS: 23%
Mus musculus [17]
  ED50: 3.7 mg/kg
